Experimental data from ChEMBL document CHEMBL4321879, “Novel Class of Colony-Stimulating Factor 1 Receptor Kinase Inhibitors Based on an o-Aminopyridyl Alkynyl Scaffold as Potential Treatment for Inflammatory Disorders” (J Med Chem, 2020).
Activity calls are given as the source filed them. No cut-off for these calls is given here.

Legend:
[1] = biological target: Fibroblast growth factor receptor 2 (Homo sapiens, UniProt P21802); test: Inhibition of recombinant human N-terminal His6-tagged FGFR2 (456 to 770 residues) expressed in baculovirus infected Sf21 insect cells using poly (Glu, Tyr)4:1 as substrate measured after 1 hr by ELISA
Summary of the method: (§1)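 Recombinant kinase was incubated with compound in reaction buffer containing 5 μM ATP, in wells precoated with poly(Glu,Tyr) 4:1, for 1 h at 37 °C. Phosphorylation was detected by ELISA.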

Mus musculus = test: Antiinflammatory activity in BALB/c mouse assessed as reduction in LPS-induced IL6 production at 20 to 40 mg/kg, po pretreated for 4 hrs followed by LPS-stimulation and measured after 3 hrs by ELISA; assay type: functional, organism-based
Summary of the method: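 Female BALB/c mice, 8 weeks old, n = 6 per group, dosed orally at 20 or 40 mg/kg in 0.5% CMC-Na/0.25% Tween-80 4 h before ip LPS 5 mg/kg. Orbital-sinus blood was taken at 1.5 h (TNF-α) and 3 h (IL-6). Serum cytokines measured by ELISA. Mean ± SEM, one-way ANOVA with Dunnett's test.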

[2] = biological target: Fibroblast growth factor receptor 4 (Homo sapiens, UniProt P22455); test: Inhibition of recombinant human N-terminal His6-tagged FGFR4 (442 to 755 residues) expressed in baculovirus infected Sf21 insect cells at 100 nM using poly (Glu, Tyr)4:1 as substrate measured after 1 hr by ELISA relative to control; summary of the method: as §1
[3] = biological target: Tyrosine-protein kinase ABL1 (Homo sapiens) (UniProt P00519); test: Inhibition of recombinant human N-terminal His6-tagged Abl (27 to end residues) expressed in baculovirus infected Sf21 insect cells at 1000 nM using poly (Glu, Tyr)4:1 as substrate measured after 1 hr by ELISA relative to control; summary of the method: as §1
[4] = biological target: Voltage-gated inwardly rectifying potassium channel KCNH2 (Homo sapiens, UniProt Q12809); test: Inhibition of human ERG by Qpatch automatic patch-clamp assays
[5] = biological target: Tyrosine-protein kinase ABL1 (Homo sapiens) (UniProt P00519); test: Inhibition of recombinant human N-terminal His6-tagged Abl (27 to end residues) expressed in baculovirus infected Sf21 insect cells at 10 nM using poly (Glu, Tyr)4:1 as substrate measured after 1 hr by ELISA relative to control; summary of the method: as §1
[6] = biological target: Macrophage colony-stimulating factor 1 receptor (Mus musculus) (UniProt P09581); test: Inhibition of CSF1R in CSF1-stimulated mouse RAW264.7 cells assessed as reduction in CSF1R phosphorylation preincubated for 6 hrs followed by CSF1 stimulation and measured after 20 mins by Western blot analysis; assay type: cell-based
Summary of the method: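 RAW264.7 cells were plated in six-well plates overnight, treated with compound for 6 h, then stimulated with CSF-1 100 ng/mL for 20 min. Lysates were normalized by BCA, run on 10% SDS-PAGE, and blotted with antibodies to phospho-CSF1R (Tyr723), CSF1R, phospho-Akt (Ser473), Akt and actin.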

[7] = biological target: Insulin-like growth factor 1 receptor (Homo sapiens) (UniProt P08069); test: Inhibition of recombinant human N-terminal His6-tagged IGF1R (959 to end residues) expressed in baculovirus infected Sf21 insect cells at 100 nM using poly (Glu, Tyr)4:1 as substrate measured after 1 hr by ELISA relative to control
Summary of the method: (§2)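 ELISA kinase assay: recombinant kinase added to wells precoated with poly(Glu,Tyr)4:1 and incubated with compound in reaction buffer containing 5 μM ATP, 37 °C for 1 h; wells then washed before antibody detection.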

[8] = biological target: Proto-oncogene tyrosine-protein kinase receptor Ret (Homo sapiens) (UniProt P07949); test: Inhibition of recombinant human N-terminal GST-tagged RET (658 to end residues) expressed in baculovirus infected Sf21 insect cells at 100 nM using poly (Glu, Tyr)4:1 as substrate measured after 1 hr by ELISA relative to control; summary of the method: as §1
[9] = biological target: Fibroblast growth factor receptor 3 (Homo sapiens, UniProt P22607); test: Inhibition of recombinant human N-terminal His6-tagged FGFR3 (447 to 761 residues) expressed in baculovirus infected Sf21 insect cells at 100 nM using poly (Glu, Tyr)4:1 as substrate measured after 1 hr by ELISA relative to control; summary of the method: as §1
[10] = biological target: Vascular endothelial growth factor receptor 2 (Homo sapiens) (UniProt P35968); test: Inhibition of recombinant human VEGFR2 (D1-7) expressed in Spodoptera frugiperda insect cells at 1000 nM using poly (Glu, Tyr)4:1 as substrate measured after 1 hr by ELISA relative to control; summary of the method: as §2
FLT3 = FLT3 (Homo sapiens, UniProt P36888); test: Inhibition of recombinant human N-terminal GST-tagged FLT3 (564 to end residues) expressed in Sf21 insect cells at 1000 nM using poly (Glu, Tyr)4:1 as substrate measured after 1 hr by ELISA relative to control; details: probe poly (Glu, Tyr)4:1; summary of the method: as §1
[11] = biological target: Receptor tyrosine-protein kinase erbB-2 (Homo sapiens) (UniProt P04626); test: Inhibition of recombinant Erbb2 (unknown origin) at 1000 nM using poly (Glu, Tyr)4:1 as substrate measured after 1 hr by ELISA relative to control; summary of the method: as §1
[12] = biological target: Focal adhesion kinase 1 (Homo sapiens) (UniProt Q05397); test: Inhibition of recombinant human N-terminal His6-tagged FAK (411 to 686 residues) expressed in baculovirus infected Sf21 insect cells at 1000 nM using poly (Glu, Tyr)4:1 as substrate measured after 1 hr by ELISA relative to control; summary of the method: as §1
[13] = Tmax in Sprague-Dawley rat at 5 mg/kg, po administered via gavage by LC-MS/MS analysis; assay type: ADME, organism-based; details: in vivo
Summary of the method: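 Male SD rats (200 ± 20 g), fasted 12 h, n = 3; oral gavage 5 mg/kg in DMSO/HPMC (5/95). Femoral vein blood at 15–1440 min; plasma precipitated with methanol plus internal standard, LC–MS/MS; noncompartmental analysis, Tmax observed directly, MRT = AUMC/AUC.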

[14] = Oral bioavailability in Sprague-Dawley rat at 5 mg/kg administered via gavage by LC-MS/MS analysis; assay type: ADME, organism-based; details: in vivo
Summary of the method: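 Male SD rats (n = 3 per route), fasted 12 h; 5 mg/kg oral gavage (DMSO/HPMC 5/95) versus 2 mg/kg iv (DMSO/EtOH/PEG300/saline). Plasma sampled 15–1440 min, LC–MS/MS; F = AUC0–∞(oral)/AUC0–∞(iv) × dose(iv)/dose(oral) × 100%.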

[15] = biological target: Tyrosine-protein kinase BTK (Homo sapiens) (UniProt Q06187); test: Inhibition of recombinant human full-length N-terminal His6-tagged BTK expressed in baculovirus infected Sf21 insect cells at 100 nM using poly (Glu, Tyr)4:1 as substrate measured after 1 hr by ELISA relative to control; summary of the method: as §2
RAW264.7 = test: Antiinflammatory activity in mouse RAW264.7 cells assessed as reduction in LPS-induced IL6 release measured after 24 hrs by ELISA; assay type: functional, cell-based; details: RAW264.7, 24 h
Summary of the method: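 RAW264.7 cells in DMEM with 10% FBS and 0.125% DMSO were incubated with compound, then primed with LPS 1 μg/mL for 24 h. Supernatant TNF-α and IL-6 measured by mouse ELISA. IC50 from log(inhibitor) versus normalized response nonlinear fit.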

Tyrosine-protein kinase ABL1 (Homo sapiens), sequence (P00519 whole entry): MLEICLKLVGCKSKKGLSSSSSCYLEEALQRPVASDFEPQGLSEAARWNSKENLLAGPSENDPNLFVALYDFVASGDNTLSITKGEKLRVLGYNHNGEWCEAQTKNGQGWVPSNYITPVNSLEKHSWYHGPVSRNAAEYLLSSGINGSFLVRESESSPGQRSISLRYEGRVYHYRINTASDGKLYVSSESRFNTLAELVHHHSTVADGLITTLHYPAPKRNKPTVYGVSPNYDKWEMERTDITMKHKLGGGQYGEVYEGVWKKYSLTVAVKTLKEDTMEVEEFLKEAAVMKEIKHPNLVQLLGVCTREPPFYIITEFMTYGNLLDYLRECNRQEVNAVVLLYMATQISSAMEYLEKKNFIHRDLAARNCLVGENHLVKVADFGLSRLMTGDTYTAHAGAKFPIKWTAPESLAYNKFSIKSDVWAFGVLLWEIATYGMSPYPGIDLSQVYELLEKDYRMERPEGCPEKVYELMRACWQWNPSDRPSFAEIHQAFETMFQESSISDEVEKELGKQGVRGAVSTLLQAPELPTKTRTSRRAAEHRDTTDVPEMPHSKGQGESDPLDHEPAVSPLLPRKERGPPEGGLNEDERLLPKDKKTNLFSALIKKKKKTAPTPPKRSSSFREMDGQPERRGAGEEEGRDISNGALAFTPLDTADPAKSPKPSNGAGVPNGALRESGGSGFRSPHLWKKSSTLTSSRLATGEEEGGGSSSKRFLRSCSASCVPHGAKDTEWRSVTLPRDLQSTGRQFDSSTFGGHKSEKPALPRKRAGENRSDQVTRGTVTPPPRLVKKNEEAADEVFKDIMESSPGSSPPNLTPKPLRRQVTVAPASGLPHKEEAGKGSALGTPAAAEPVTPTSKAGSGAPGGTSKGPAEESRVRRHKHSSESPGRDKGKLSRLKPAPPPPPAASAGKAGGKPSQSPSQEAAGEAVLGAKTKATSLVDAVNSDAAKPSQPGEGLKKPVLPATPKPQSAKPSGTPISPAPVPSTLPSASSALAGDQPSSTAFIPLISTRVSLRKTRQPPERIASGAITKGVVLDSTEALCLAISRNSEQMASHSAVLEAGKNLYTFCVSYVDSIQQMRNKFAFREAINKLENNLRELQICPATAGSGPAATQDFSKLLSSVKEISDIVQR
Proto-oncogene tyrosine-protein kinase receptor Ret (Homo sapiens), sequence (P07949 whole entry, the tested form may be a part): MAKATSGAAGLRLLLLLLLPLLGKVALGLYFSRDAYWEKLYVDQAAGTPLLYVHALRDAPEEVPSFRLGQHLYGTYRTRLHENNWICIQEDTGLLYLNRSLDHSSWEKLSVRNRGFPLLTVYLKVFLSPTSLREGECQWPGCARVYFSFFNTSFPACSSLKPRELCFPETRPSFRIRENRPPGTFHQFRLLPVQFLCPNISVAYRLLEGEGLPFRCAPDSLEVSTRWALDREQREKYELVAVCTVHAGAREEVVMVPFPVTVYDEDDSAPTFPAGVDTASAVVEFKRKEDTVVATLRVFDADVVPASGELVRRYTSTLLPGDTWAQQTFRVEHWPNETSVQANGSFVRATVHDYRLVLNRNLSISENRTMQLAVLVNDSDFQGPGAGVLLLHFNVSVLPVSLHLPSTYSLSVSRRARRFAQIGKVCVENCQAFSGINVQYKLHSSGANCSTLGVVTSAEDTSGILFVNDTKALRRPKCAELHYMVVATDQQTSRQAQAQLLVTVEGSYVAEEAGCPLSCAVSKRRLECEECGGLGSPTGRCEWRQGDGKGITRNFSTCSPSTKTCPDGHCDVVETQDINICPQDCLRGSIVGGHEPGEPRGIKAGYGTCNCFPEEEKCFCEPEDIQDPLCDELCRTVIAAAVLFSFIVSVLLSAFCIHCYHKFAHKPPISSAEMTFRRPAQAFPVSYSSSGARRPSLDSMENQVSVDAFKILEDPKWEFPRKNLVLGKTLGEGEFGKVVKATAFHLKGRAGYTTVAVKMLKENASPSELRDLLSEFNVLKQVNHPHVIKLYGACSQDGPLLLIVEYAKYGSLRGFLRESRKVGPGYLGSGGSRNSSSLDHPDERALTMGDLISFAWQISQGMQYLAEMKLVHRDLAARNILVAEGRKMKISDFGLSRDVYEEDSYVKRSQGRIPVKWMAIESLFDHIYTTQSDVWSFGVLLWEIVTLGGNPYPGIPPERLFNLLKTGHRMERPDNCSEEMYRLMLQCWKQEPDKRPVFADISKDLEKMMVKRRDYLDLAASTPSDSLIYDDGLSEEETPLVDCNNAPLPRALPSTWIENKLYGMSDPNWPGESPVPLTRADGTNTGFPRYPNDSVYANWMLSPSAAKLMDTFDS
Focal adhesion kinase 1 (Homo sapiens), sequence (Q05397 2-1052 limits assumed): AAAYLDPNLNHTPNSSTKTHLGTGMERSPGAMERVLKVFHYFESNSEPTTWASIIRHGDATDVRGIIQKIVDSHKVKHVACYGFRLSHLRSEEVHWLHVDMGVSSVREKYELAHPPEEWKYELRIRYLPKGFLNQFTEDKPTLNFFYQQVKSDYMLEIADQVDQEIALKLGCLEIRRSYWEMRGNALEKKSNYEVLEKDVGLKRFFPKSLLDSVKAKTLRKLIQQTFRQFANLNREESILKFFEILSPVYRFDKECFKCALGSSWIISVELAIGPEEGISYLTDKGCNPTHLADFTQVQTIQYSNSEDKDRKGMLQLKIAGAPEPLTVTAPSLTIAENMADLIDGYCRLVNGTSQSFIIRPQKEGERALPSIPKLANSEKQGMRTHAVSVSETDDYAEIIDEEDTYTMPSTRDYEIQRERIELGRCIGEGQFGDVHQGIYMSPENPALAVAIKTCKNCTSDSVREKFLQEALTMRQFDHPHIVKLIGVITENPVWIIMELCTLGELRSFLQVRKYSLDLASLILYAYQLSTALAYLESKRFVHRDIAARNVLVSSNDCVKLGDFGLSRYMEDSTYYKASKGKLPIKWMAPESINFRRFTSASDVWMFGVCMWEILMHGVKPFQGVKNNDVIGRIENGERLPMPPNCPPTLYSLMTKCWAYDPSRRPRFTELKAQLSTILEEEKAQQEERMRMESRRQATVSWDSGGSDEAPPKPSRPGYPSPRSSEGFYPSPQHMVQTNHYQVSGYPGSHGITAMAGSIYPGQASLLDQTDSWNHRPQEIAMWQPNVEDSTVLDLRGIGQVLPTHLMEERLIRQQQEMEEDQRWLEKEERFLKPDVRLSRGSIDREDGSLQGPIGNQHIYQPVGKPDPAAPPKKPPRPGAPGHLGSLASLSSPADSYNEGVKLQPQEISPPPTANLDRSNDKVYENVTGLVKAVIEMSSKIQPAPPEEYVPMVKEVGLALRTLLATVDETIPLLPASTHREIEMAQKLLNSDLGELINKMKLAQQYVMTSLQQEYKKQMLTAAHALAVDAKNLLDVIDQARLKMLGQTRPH
Receptor tyrosine-protein kinase erbB-2 (Homo sapiens), sequence (P04626 whole entry, the tested form may be a part): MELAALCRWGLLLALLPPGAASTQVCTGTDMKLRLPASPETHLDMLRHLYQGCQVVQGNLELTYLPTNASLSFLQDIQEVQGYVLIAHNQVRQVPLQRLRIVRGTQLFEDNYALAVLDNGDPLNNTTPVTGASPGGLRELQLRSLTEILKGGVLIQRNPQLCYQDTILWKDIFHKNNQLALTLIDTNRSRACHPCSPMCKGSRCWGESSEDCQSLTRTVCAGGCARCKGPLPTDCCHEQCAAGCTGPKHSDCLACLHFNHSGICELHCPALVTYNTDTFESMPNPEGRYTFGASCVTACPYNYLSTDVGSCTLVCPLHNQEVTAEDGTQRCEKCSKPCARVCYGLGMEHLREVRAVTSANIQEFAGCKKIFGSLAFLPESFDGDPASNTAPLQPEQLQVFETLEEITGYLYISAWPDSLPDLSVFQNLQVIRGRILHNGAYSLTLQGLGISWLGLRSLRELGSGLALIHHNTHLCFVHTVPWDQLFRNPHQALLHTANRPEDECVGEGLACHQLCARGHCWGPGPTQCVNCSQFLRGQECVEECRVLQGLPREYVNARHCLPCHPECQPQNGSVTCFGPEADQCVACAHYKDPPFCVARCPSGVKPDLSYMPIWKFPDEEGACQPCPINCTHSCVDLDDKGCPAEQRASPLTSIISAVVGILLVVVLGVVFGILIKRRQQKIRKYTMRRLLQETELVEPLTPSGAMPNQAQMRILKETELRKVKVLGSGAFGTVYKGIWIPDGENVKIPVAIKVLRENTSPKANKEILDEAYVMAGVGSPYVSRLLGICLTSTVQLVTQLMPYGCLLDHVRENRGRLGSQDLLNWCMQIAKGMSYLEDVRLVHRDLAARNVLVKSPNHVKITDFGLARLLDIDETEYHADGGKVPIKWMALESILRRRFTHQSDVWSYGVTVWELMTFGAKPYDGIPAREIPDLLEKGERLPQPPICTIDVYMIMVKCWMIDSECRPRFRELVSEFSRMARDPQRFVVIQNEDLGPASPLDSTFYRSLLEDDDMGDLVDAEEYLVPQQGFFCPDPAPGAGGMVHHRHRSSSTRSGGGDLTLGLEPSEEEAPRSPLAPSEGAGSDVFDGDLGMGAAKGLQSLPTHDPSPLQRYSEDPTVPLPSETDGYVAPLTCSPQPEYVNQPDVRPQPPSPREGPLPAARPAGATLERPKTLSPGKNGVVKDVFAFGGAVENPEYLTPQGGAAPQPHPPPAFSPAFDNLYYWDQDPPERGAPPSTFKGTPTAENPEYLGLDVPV

IC50 [1]: > 1000 nM
inhibition [2]: 0%
inhibition [3]: 98.3%
inhibition [5]: 0%
inhibition [6]: Dose-dependent effect
inhibition [7]: 0%
inhibition [8]: 77.6%
inhibition [9]: 0%
inhibition [10]: 95.5%
inhibition at 1 h, 1 µM (FLT3): 5.9%
inhibition [11]: 9.5%
inhibition [12]: 10.8%
Tmax [13]: 4 h
bioavailability [14]: 34.8%
inhibition [15]: 0%
IC50 (RAW264.7): 130 nM
SMILES: Cc1ccc(C(=O)Nc2ccc(Cl)cc2)cc1C#Cc1cc(-c2cnn(C)c2)cnc1N
Activity (Mus musculus): Active
IC50 [4]: > 40000 nM
